Results published in ChEMBL document CHEMBL1641600, “Novel bifunctional alkylating agents, 5,10-dihydropyrrolo[1,2-b]isoquinoline derivatives, synthesis and biological activity” (Bioorg Med Chem, 2011).
The source made the active and inactive calls. The rule behind the calls is not given here.

Experiments:
[1] = Cytotoxicity against human OECM1 cells after 72 hrs by Alamar blue assay; format: functional, cell-based; settings: OECM1, 72 h
Summary of the method: (§1)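 H1299, PC3, OECM1 and U87 cells exposed 72 h to six or seven drug concentrations. Alamar blue added for 6 h at 37 °C; absorbance read at 570 and 600 nm. IC50 obtained from dose-effect data by the median-effect principle.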

[2] = Cytotoxicity against human U87 cells after 72 hrs by Alamar blue assay; format: functional, cell-based, U-87MG ATCC; settings: U-87 MG; summary of the method: as §1
[3] = Cytotoxicity against human H1299 cells after 72 hrs by Alamar blue assay; format: functional, cell-based; settings: NCI-H1299, 72 h; summary of the method: as §1
[4] = system: PC-3; experiment: Cytotoxicity against human PC3 cells after 72 hrs by Alamar blue assay; format: functional, cell-based; settings: PC-3, 72 h; summary of the method: as §1
[5] = system: MX1; experiment: Cytotoxicity against human MX1 cells after 72 hrs by SRB assay; format: functional, cell-based; settings: MX1, 72 h
Summary of the method: (§2)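 MX-1 breast and HCT-116 colon carcinoma cells exposed 72 h to six or seven drug concentrations. Growth measured by SRB assay with microplate absorbance. IC50 obtained from dose-effect data by the median-effect principle.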

[6] = system: HCT-116; experiment: Cytotoxicity against human HCT116 cells after 72 hrs by SRB assay; format: functional, cell-based; settings: HCT-116, 72 h; summary of the method: as §2
[7] = system: CCRF-CEM; experiment: Cytotoxicity against vinblastine-resistant human CCRF-CEM cells after 72 hrs by XTT assay; format: functional, cell-based
Summary of the method: (§3)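 Leukemic CCRF-CEM and its Taxol- and vinblastine-resistant sublines exposed 72 h to six or seven drug concentrations. XTT with phenazine methosulfate added for 6 h at 37 °C; absorbance read at 450 and 630 nm. IC50 obtained from dose-effect data by the median-effect principle.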

[8] = system: CCRF-CEM; experiment: Cytotoxicity against Taxol-resistant human CCRF-CEM cells after 72 hrs by XTT assay; format: functional, cell-based; summary of the method: as §3
[9] = system: CCRF-CEM; experiment: Cytotoxicity against human CCRF-CEM cells after 72 hrs by XTT assay; format: functional, cell-based; summary of the method: as §3
[10] = system: CCRF-CEM; experiment: Ratio of IC50 for Taxol-resistant human CCRF-CEM cells to IC50 for human CCRF-CEM cells
[11] = system: MX1; experiment: Antitumor activity against human MX1 cells implanted in mouse assessed as complete suppression in tumor size at 30 mg/kg, iv Q2D for 2 times measured on day 8 and 10; format: functional, organism-based; parameters: dose 30 mg/kg
Summary of the method: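 Athymic nu/nu nude mice (outbred Swiss background, male, ≥8 weeks, about 22 g) bearing human tumor xenografts; MX-1 dosed iv Q2D×2 (day 8 and 10), SK-OV-3 dosed iv QD×4 from day 22. Tail-vein injection in DMSO/Tween 80/saline vehicle at the maximal tolerable dose. Tumor volume measured by caliper (length×width×height or width); body weight followed; n = 4.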

[12] = system: Nucleic Acid; experiment: Induction of Escherichia coli pEGFP-N1 DNA cross-linking at 1 to 20 uM after 2 hrs by alkaline agarose gel shift assay; format: nucleic-acid assay
Summary of the method: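 pEGFP-N1 plasmid DNA (1.5 µg) incubated with compound (1–20 µM) in binding buffer (3 mM NaCl/1 mM sodium phosphate pH 7.4, 1 mM EDTA) for 2 h at 37 °C. Plasmid then linearized with BamHI, ethanol-precipitated, and resolved on alkaline agarose gel into single-stranded and cross-linked bands. Melphalan (1, 5, 10 µM) as positive control.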

[13] = system: NCI-H1299; experiment: Cell cycle arrest in human H1299 cells assessed as accumulation at S phase at 5 uM after 24 hrs by propidium iodide staining-based flow cytometry; settings: NCI-H1299, 24 h
[14] = system: NCI-H1299; experiment: Cell cycle arrest in human H1299 cells assessed as accumulation at G1 phase at 5 uM after 24 hrs by propidium iodide staining-based flow cytometry; settings: NCI-H1299, 24 h
[15] = system: NCI-H1299; experiment: Cell cycle arrest in human H1299 cells assessed as accumulation at S phase at 2.5 uM after 24 hrs by propidium iodide staining-based flow cytometry; settings: NCI-H1299, 24 h
[16] = system: NCI-H1299; experiment: Cell cycle arrest in human H1299 cells assessed as accumulation at S phase at 1.25 uM after 24 hrs by propidium iodide staining-based flow cytometry; settings: NCI-H1299, 24 h
[17] = system: NCI-H1299; experiment: Cell cycle arrest in human H1299 cells assessed as accumulation at G1 phase at 2.5 uM after 24 hrs by propidium iodide staining-based flow cytometry; settings: NCI-H1299, 24 h
[18] = system: NCI-H1299; experiment: Cell cycle arrest in human H1299 cells assessed as accumulation at G2/M phase at 5 uM after 24 hrs by propidium iodide staining-based flow cytometry; settings: NCI-H1299, 24 h
[19] = system: NCI-H1299; experiment: Cell cycle arrest in human H1299 cells assessed as accumulation at G1 phase at 1.25 uM after 24 hrs by propidium iodide staining-based flow cytometry; settings: NCI-H1299, 24 h
[20] = system: NCI-H1299; experiment: Cell cycle arrest in human H1299 cells assessed as accumulation at subG1 phase at 5 uM after 24 hrs by propidium iodide staining-based flow cytometry; settings: NCI-H1299, 24 h
[21] = system: NCI-H1299; experiment: Cell cycle arrest in human H1299 cells assessed as accumulation at G2/M phase at 2.5 uM after 24 hrs by propidium iodide staining-based flow cytometry; settings: NCI-H1299, 24 h
[22] = system: NCI-H1299; experiment: Cell cycle arrest in human H1299 cells assessed as accumulation at G2/M phase at 1.25 uM after 24 hrs by propidium iodide staining-based flow cytometry; settings: NCI-H1299, 24 h
[23] = system: NCI-H1299; experiment: Cell cycle arrest in human H1299 cells assessed as accumulation at subG1 phase at 2.5 uM after 24 hrs by propidium iodide staining-based flow cytometry; settings: NCI-H1299, 24 h
[24] = system: NCI-H1299; experiment: Cell cycle arrest in human H1299 cells assessed as accumulation at subG1 phase at 1.25 uM after 24 hrs by propidium iodide staining-based flow cytometry; settings: NCI-H1299, 24 h
[25] = system: SK-OV-3; experiment: Antitumor activity against human SKOV3 cells implanted in mouse assessed as significant suppression in tumor size at 20 mg/kg, iv QD for 4 times measured on day 22

## CCNC(=O)OCc1c(COC(=O)NCC)c2n(c1C)Cc1ccccc1C2
[1]
  IC50: 11300 nM
[2]
  IC50: 13900 nM
[3]
  IC50: 19400 nM
[4]
  IC50: 15400 nM
[5]
  IC50: 2270 nM
[6]
  IC50: 900 nM
[7]
  IC50: 120 nM
[8]
  IC50: 110 nM
[9]
  IC50: 240 nM
[10]
  Ratio IC50: 0.48

## Cc1c(COC(=O)NC(C)C)c(COC(=O)NC(C)C)c2n1Cc1ccccc1C2
[1]
  IC50: 11800 nM
[2]
  IC50: 26600 nM
[3]
  IC50: 9770 nM
[4]
  IC50: 16900 nM
[5]
  IC50: 1280 nM
[6]
  IC50: 1380 nM
[7]
  IC50: 140 nM
[8]
  IC50: 230 nM
[9]
  IC50: 270 nM
[10]
  Ratio IC50: 0.84

## CCNC(=O)OCc1c(COC(=O)NCC)c(-c2ccc(F)cc2)n2c1Cc1ccccc1C2
[1]
  IC50: 12500 nM
[2]
  IC50: 28400 nM
[3]
  IC50: 3940 nM
[4]
  IC50: 9590 nM
[5]
  IC50: 1510 nM
[6]
  IC50: 790 nM
[7]
  IC50: 570 nM
[8]
  IC50: 430 nM
[9]
  IC50: 310 nM
[10]
  Ratio IC50: 1.39

## Cc1c(CO)c(CO)c2n1Cc1ccccc1C2
[1]
  IC50: 6100 nM
[2]
  IC50: 27900 nM
[3]
  IC50: 2480 nM
[4]
  IC50: 6070 nM
[5]
  IC50: 660 nM
[6]
  IC50: 290 nM
[7]
  IC50: 90 nM
[8]
  IC50: 100 nM
[9]
  IC50: 80 nM
[11]
  Activity: Active
[12]
  Activity: Active
[10]
  Ratio IC50: 1.22
[13]
  cell population % at 5 µM: 24.7%
[14]
  cell population % at 5 µM: 0.5%
[15]
  cell population % at 2.5 µM: 18.3%
[16]
  cell population % at 1.25 µM: 32.7%
[17]
  cell population % at 2.5 µM: 7.7%
[18]
  cell population % at 5 µM: 48.4%
[19]
  cell population % at 1.25 µM: 5.6%
[20]
  cell population % at 5 µM: 26.5%
[21]
  cell population % at 2.5 µM: 47.3%
[22]
  cell population % at 1.25 µM: 40.1%
[23]
  cell population % at 2.5 µM: 26.6%
[24]
  cell population % at 1.25 µM: 21.6%
[25]
  Activity: Active

## OCc1c(CO)c(-c2ccc(F)cc2)n2c1Cc1ccccc1C2
[1]
  IC50: 6990 nM
[2]
  IC50: 23200 nM
[3]
  IC50: 8760 nM
[4]
  IC50: 5930 nM
[5]
  IC50: 4010 nM
[6]
  IC50: 2460 nM
[7]
  IC50: 490 nM
[8]
  IC50: 880 nM
[9]
  IC50: 510 nM
[10]
  Ratio IC50: 1.72
